From ChEMBL document CHEMBL3400013, “Synthesis and biological activity evaluation of hydrazone derivatives based on a Tröger's base skeleton” (Bioorg Med Chem, 2015)
The source made the active and inactive calls. The calls are words filed in the database; no cut-off is given here.

Test system: BJ
Test: Selectivity index, ratio of IC50 for human BJ cells to IC50 for human K562 cells
Type: functional
Settings: not given
For `O=C(N/N=C/c1cc(Cl)ccc1O)c1ccc2c3c(ccc2c1)N1Cc2c(ccc4cc(C(=O)N/N=C/c5cc(Cl)ccc5O)ccc24)N(C3)C1`, the “Ratio IC50” value was 1.

Test system: K562
Test: Selectivity index, ratio of IC50 for human MRC5 cells to IC50 for human K562 cells
Type: functional
Settings: not given
With `O=C(N/N=C/c1cc(Cl)ccc1O)c1ccc2c3c(ccc2c1)N1Cc2c(ccc4cc(C(=O)N/N=C/c5cc(Cl)ccc5O)ccc24)N(C3)C1` the “Ratio IC50” value was 1.

Test system: Escherichia coli
Test: Antimicrobial activity against Escherichia coli CCM 3954 up to 200 uM after 24 to 48 hrs by broth microdilution method
Type: functional, organism-based
Settings: not given
With `O=C(N/N=C/c1cc(Cl)ccc1O)c1ccc2c3c(ccc2c1)N1Cc2c(ccc4cc(C(=O)N/N=C/c5cc(Cl)ccc5O)ccc24)N(C3)C1` the Activity was “inactive”.

Test system: not listed separately
Test: Metal chelating activity of the compound assessed as formation of Ca2+ complex by UV-vis spectrometry
Type: physicochemical
Settings: not given
For `O=C(N/N=C/c1cc(Cl)ccc1O)c1ccc2c3c(ccc2c1)N1Cc2c(ccc4cc(C(=O)N/N=C/c5cc(Cl)ccc5O)ccc24)N(C3)C1`, the Activity was “Not Active”.

Test system: Candida parapsilosis
Test: Antifungal activity against Candida parapsilosis up to 200 uM after 24 to 48 hrs by broth microdilution method
Type: functional, organism-based
Settings: not given
For `O=C(N/N=C/c1cc(Cl)ccc1O)c1ccc2c3c(ccc2c1)N1Cc2c(ccc4cc(C(=O)N/N=C/c5cc(Cl)ccc5O)ccc24)N(C3)C1`, the Activity was “inactive”.

Test system: Candida albicans
Test: Antifungal activity against Candida albicans up to 200 uM after 24 to 48 hrs by broth microdilution method
Type: functional, organism-based
Settings: not given
With `O=C(N/N=C/c1cc(Cl)ccc1O)c1ccc2c3c(ccc2c1)N1Cc2c(ccc4cc(C(=O)N/N=C/c5cc(Cl)ccc5O)ccc24)N(C3)C1` the Activity was “inactive”.

Test system: not listed separately
Test: Metal chelating activity of the compound assessed as formation of Zn2+ complex by UV-vis spectrometry
Type: physicochemical
Settings: not given
In the case of `O=C(N/N=C/c1cc(Cl)ccc1O)c1ccc2c3c(ccc2c1)N1Cc2c(ccc4cc(C(=O)N/N=C/c5cc(Cl)ccc5O)ccc24)N(C3)C1`, the Activity is reported as “Active”.

Test system: BJ
Test: Selectivity index, ratio of IC50 for human BJ cells to IC50 for human HCT116 cells
Type: functional
Settings: not given
For `O=C(N/N=C/c1cc(Cl)ccc1O)c1ccc2c3c(ccc2c1)N1Cc2c(ccc4cc(C(=O)N/N=C/c5cc(Cl)ccc5O)ccc24)N(C3)C1`, the “Ratio IC50” value was 1.

Test system: not listed separately
Test: Metal chelating activity of the compound assessed as formation of Mn2+ complex by UV-vis spectrometry
Type: physicochemical
Settings: not given
For `O=C(N/N=C/c1cc(Cl)ccc1O)c1ccc2c3c(ccc2c1)N1Cc2c(ccc4cc(C(=O)N/N=C/c5cc(Cl)ccc5O)ccc24)N(C3)C1`, the Activity was “Not Active”.

Test system: Pseudomonas aeruginosa
Test: Antimicrobial activity against multidrug-resistant Pseudomonas aeruginosa A/16575 up to 200 uM after 24 to 48 hrs by broth microdilution method
Type: functional, organism-based
Settings: not given
With `O=C(N/N=C/c1cc(Cl)ccc1O)c1ccc2c3c(ccc2c1)N1Cc2c(ccc4cc(C(=O)N/N=C/c5cc(Cl)ccc5O)ccc24)N(C3)C1` the Activity was “inactive”.

Test system: not listed separately
Test: Metal chelating activity of the compound assessed as formation of Fe3+ complex by UV-vis spectrometry
Type: physicochemical
Settings: not given
In the case of `O=C(N/N=C/c1cc(Cl)ccc1O)c1ccc2c3c(ccc2c1)N1Cc2c(ccc4cc(C(=O)N/N=C/c5cc(Cl)ccc5O)ccc24)N(C3)C1`, the Activity is reported as “Active”.

Test system: K562
Test: Cytostatic activity against human K562 cells after 72 hrs by MTT assay
Type: functional, cell-based
Settings: K562, 72 h
How it was run: (§1)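 Cells were seeded at 25,000–30,000 per well and pre-incubated for 24 h at 37°C in 5% CO2. Four-fold compound dilutions were added in duplicate and incubated for 72 h. MTT was added for 1–4 h, and formazan was dissolved in 10% aq SDS (pH 5.5) overnight at 37°C. OD was read at 540 nm. IC50 came from dose-response curves, mean ± SD of eight independent experiments.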
For `O=C(N/N=C/c1cc(Cl)ccc1O)c1ccc2c3c(ccc2c1)N1Cc2c(ccc4cc(C(=O)N/N=C/c5cc(Cl)ccc5O)ccc24)N(C3)C1`, the IC50 was > 100 µM.

Test system: A549
Test: Cytostatic activity against human A549 cells after 72 hrs by MTT assay
Type: functional, cell-based
Settings: A549, 72 h
How it was run: as §1
For `O=C(N/N=C/c1cc(Cl)ccc1O)c1ccc2c3c(ccc2c1)N1Cc2c(ccc4cc(C(=O)N/N=C/c5cc(Cl)ccc5O)ccc24)N(C3)C1`, the IC50 was > 100 µM.

Test system: not listed separately
Test: Cytostatic activity against human HCT116 cells after 72 hrs by MTT assay
Type: functional, cell-based
Settings: HCT-116, 72 h
How it was run: as §1
In the case of `O=C(N/N=C/c1cc(Cl)ccc1O)c1ccc2c3c(ccc2c1)N1Cc2c(ccc4cc(C(=O)N/N=C/c5cc(Cl)ccc5O)ccc24)N(C3)C1`, the IC50 is reported as > 100 µM.

Test system: Nucleic Acid
Test: Binding affinity to DNA (unknown origin) assessed as DNA intercalation by UV-visible spectrophotometry in presence of Fe3+
Type: nucleic-acid assay
Settings: not given
For `O=C(N/N=C/c1cc(Cl)ccc1O)c1ccc2c3c(ccc2c1)N1Cc2c(ccc4cc(C(=O)N/N=C/c5cc(Cl)ccc5O)ccc24)N(C3)C1`, the Activity was “Active”.

Test system: BJ
Test: Selectivity index, ratio of IC50 for human BJ cells to IC50 for human CCRF-CEM cells
Type: functional
Settings: pooled result: one value given for 2 cell lines, strains, targets or settings
For `O=C(N/N=C/c1cc(Cl)ccc1O)c1ccc2c3c(ccc2c1)N1Cc2c(ccc4cc(C(=O)N/N=C/c5cc(Cl)ccc5O)ccc24)N(C3)C1`, the “Ratio IC50” value was 2.4.

Test system: not listed separately
Test: Metal chelating activity of the compound assessed as formation of Ni2+ complex by UV-vis spectrometry
Type: physicochemical
Settings: not given
In the case of `O=C(N/N=C/c1cc(Cl)ccc1O)c1ccc2c3c(ccc2c1)N1Cc2c(ccc4cc(C(=O)N/N=C/c5cc(Cl)ccc5O)ccc24)N(C3)C1`, the Activity is reported as “Active”.

Test system: Escherichia coli
Test: Antimicrobial activity against multidrug-resistant Escherichia coli C/16702 up to 200 uM after 24 to 48 hrs by broth microdilution method
Type: functional, organism-based
Settings: not given
In the case of `O=C(N/N=C/c1cc(Cl)ccc1O)c1ccc2c3c(ccc2c1)N1Cc2c(ccc4cc(C(=O)N/N=C/c5cc(Cl)ccc5O)ccc24)N(C3)C1`, the Activity is reported as “inactive”.

Test system: Staphylococcus aureus
Test: Antimicrobial activity against methicillin-resistant Staphylococcus aureus MRSA 4591 up to 200 uM after 24 to 48 hrs by broth microdilution method
Type: functional, organism-based
Settings: not given
With `O=C(N/N=C/c1cc(Cl)ccc1O)c1ccc2c3c(ccc2c1)N1Cc2c(ccc4cc(C(=O)N/N=C/c5cc(Cl)ccc5O)ccc24)N(C3)C1` the Activity was “inactive”.

Test system: CEM-DNR
Test: Selectivity index, ratio of IC50 for human MRC5 cells to IC50 for human CEM-DNR cells
Type: functional
Settings: not given
For `O=C(N/N=C/c1cc(Cl)ccc1O)c1ccc2c3c(ccc2c1)N1Cc2c(ccc4cc(C(=O)N/N=C/c5cc(Cl)ccc5O)ccc24)N(C3)C1`, the “Ratio IC50” value was 1.

Test system: Nucleic Acid
Test: Binding affinity to DNA (unknown origin) assessed as DNA intercalation by UV-visible spectrophotometry in presence of Cu2+
Type: nucleic-acid assay
Settings: not given
For `O=C(N/N=C/c1cc(Cl)ccc1O)c1ccc2c3c(ccc2c1)N1Cc2c(ccc4cc(C(=O)N/N=C/c5cc(Cl)ccc5O)ccc24)N(C3)C1`, the Activity was “Active”.

Test system: HCT-116
Test: Selectivity index, ratio of IC50 for human MRC5 cells to IC50 for human HCT116 cells
Type: functional
Settings: not given
In the case of `O=C(N/N=C/c1cc(Cl)ccc1O)c1ccc2c3c(ccc2c1)N1Cc2c(ccc4cc(C(=O)N/N=C/c5cc(Cl)ccc5O)ccc24)N(C3)C1`, the “Ratio IC50” value is reported as 1.

Test system: HCT-116
Test: Selectivity index, ratio of IC50 for human MRC5 cells to IC50 for human p53-/- HCT116 cells
Type: functional
Settings: not given
With `O=C(N/N=C/c1cc(Cl)ccc1O)c1ccc2c3c(ccc2c1)N1Cc2c(ccc4cc(C(=O)N/N=C/c5cc(Cl)ccc5O)ccc24)N(C3)C1` the “Ratio IC50” value was 1.

Test system: Nucleic Acid
Test: Binding affinity to DNA (unknown origin) assessed as DNA intercalation by UV-visible spectrophotometry in presence of Zn2+
Type: nucleic-acid assay
Settings: not given
For `O=C(N/N=C/c1cc(Cl)ccc1O)c1ccc2c3c(ccc2c1)N1Cc2c(ccc4cc(C(=O)N/N=C/c5cc(Cl)ccc5O)ccc24)N(C3)C1`, the Activity was “Active”.

Test system: not listed separately
Test: Metal chelating activity of the compound assessed as formation of Cr3+ complex by UV-vis spectrometry
Type: physicochemical
Settings: not given
In the case of `O=C(N/N=C/c1cc(Cl)ccc1O)c1ccc2c3c(ccc2c1)N1Cc2c(ccc4cc(C(=O)N/N=C/c5cc(Cl)ccc5O)ccc24)N(C3)C1`, the Activity is reported as “Not Active”.
